Test results reported in ChEMBL document CHEMBL3045046, “Synthesis, herbicidal activities, and 3D-QSAR of 2-cyanoacrylates containing aromatic methylamine moieties” (J Agric Food Chem, 2008).

Experiments:
Format in all cases: functional
Amaranthus retroflexus [1] = test: Herbicidal activity against Amaranthus retroflexus assessed as inhibition of herb growth at 1.5 kg/ha during preemergence treatment protocol; details: pre-emergence, read-out: GI
Digitaria sanguinalis [2] = test: Herbicidal activity against hairy Digitaria sanguinalis (hairy crabgrass) assessed as inhibition of herb growth at 1.5 kg/ha during postemergence treatment protocol; details: post-emergence, read-out: GI
Medicago sativa [3] = test: Herbicidal activity against Medicago sativa (alfalfa) assessed as inhibition of herb growth at 1.5 kg/ha during postemergence treatment protocol; details: post-emergence, read-out: GI
Amaranthus retroflexus [4] = test: Herbicidal activity against Amaranthus retroflexus assessed as inhibition of herb growth at 1.5 kg/ha during postemergence treatment protocol; details: post-emergence, read-out: GI
Brassica napus [5] = test: Herbicidal activity against Brassica napus (oilseed rape) assessed as inhibition of herb growth at 1.5 kg/ha during postemergence treatment protocol; details: post-emergence, read-out: GI
Digitaria sanguinalis [6] = test: Herbicidal activity against hairy Digitaria sanguinalis (hairy crabgrass) assessed as inhibition of herb growth at 1.5 kg/ha during preemergence treatment protocol; details: pre-emergence, read-out: GI
Medicago sativa [7] = test: Herbicidal activity against Medicago sativa (alfalfa) assessed as inhibition of herb growth at 1.5 kg/ha during preemergence treatment protocol; details: pre-emergence, read-out: GI
Brassica napus [8] = test: Herbicidal activity against Brassica napus (oilseed rape) assessed as inhibition of herb growth at 1.5 kg/ha during preemergence treatment protocol; details: pre-emergence, read-out: GI
Spinacia oleracea = test: Inhibition of photosynthetic electron transport in Spinacia oleracea (spinach)isolated chloroplasts assessed as inhibition of Hill reaction
In short: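 Chloroplasts from fresh spinach leaves, homogenised in ice-cold pH 7.8 buffer (0.4 M sucrose, 10 mM NaCl, 50 mM Tris-HCl), spun 3 min 120g then 5 min 1000g at 4 °C. Reaction buffer 350 mM NaCl, 10 mM Tris-HCl pH 7.8 with DCPIP; 2 min light (360 µmol m^-2 s^-1), DCPIP reduction at 620 nm. Compounds 0.01 mg/L–0.3 mg/mL in […]/water, ≥triplicate; IC50 by log-linear regression.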

[9] = Spinacia oleracea, read-out: pIC50 (converted)

Compound | inhibition of growth at 1500 g/ha (Amaranthus retroflexus [1]) [%] | inhibition of growth at 1500 g/ha (Digitaria sanguinalis [2]) [%] | inhibition of growth at 1500 g/ha (Medicago sativa [3]) [%] | inhibition of growth at 1500 g/ha (Amaranthus retroflexus [4]) [%] | inhibition of growth at 1500 g/ha (Brassica napus [5]) [%] | inhibition of growth at 1500 g/ha (Digitaria sanguinalis [6]) [%] | inhibition of growth at 1500 g/ha (Medicago sativa [7]) [%] | inhibition of growth at 1500 g/ha (Brassica napus [8]) [%] | IC50 (Spinacia oleracea) [ppm] | IC50 (Spinacia oleracea; [9]) [µM]
CCOCCOC(=O)/C(C#N)=C(\NCc1cnc(OC)nc1)C(C)C | 22.2 | 52.2 | 74 | 3.4 | 19.4 | 46.2 | 57.1 | 0 |  | 
CCOCCOC(=O)/C(C#N)=C(\NCc1cnc(OCC)nc1)SC | 15.9 | 8.7 | 40.8 | 26.4 | 16.1 | 12.5 | 31.1 | 0 | 1.45 | 1.07
CCOCCOC(=O)/C(C#N)=C(\NCC1CCCO1)SC (stereo not given) | 9.5 | 0 | 23.4 | 37.8 | 47.5 | 35.7 | 21.8 | 0 | 27.92 | 20.9
CCOCCOC(=O)/C(C#N)=C(\NCC1CCCO1)C(C)C (stereo not given) | 3.2 | 100 | 60.5 | 100 | 97.2 | 40 | 20.3 | 80 | 6.874 | 6.92
CCOCCOC(=O)/C(C#N)=C(\NCC1CCOC1)C(C)C (stereo not given) | 12.6 | 57.6 | 41.3 | 37.8 | 88.2 | 0 | 2.3 | 0 | 41.4 | 41.7
CCOCCOC(=O)/C(C#N)=C(\NCc1ccoc1)C(C)C | 22.1 | 0 | 13.2 | 27.4 | 51.9 | 33.6 | 10.5 | 0 | 6.6 | 6.61
CCOCCOC(=O)/C(C#N)=C(\NCc1cnc(OCC)s1)C(C)C | 37.8 | 51.2 | 41.4 | 100 | 100 | 0 | 5.4 | 48.7 | 0.223 | 0.224
CCCOc1ncc(CN/C(SC)=C(/C#N)C(=O)OCCOCC)s1 | 27 | 49.6 | 57.3 | 100 | 100 | 0 | 17.6 | 0 | 0.05 | 0.0501
CCCOc1ncc(CN/C(=C(/C#N)C(=O)OCCOCC)C(C)C)s1 | 27 | 52.8 | 48.7 | 100 | 100 | 6.9 | 0 | 9.8 | 0.08 | 0.0794
CCOCCOC(=O)/C(C#N)=C(\NCc1cnc(OC(C)C)s1)SC | 40.5 | 54.4 | 53.6 | 100 | 100 | 14.8 | 4.5 | 26 | 0.07 | 0.0708
CCOCCOC(=O)/C(C#N)=C(\NCc1cnc(OC(C)C)s1)C(C)C | 100 | 60.8 | 43.4 | 100 | 100 | 6.9 | 1.7 | 51.4 | 0.076 | 0.0759
CCOCCOC(=O)/C(C#N)=C(\NCc1cnc(OCC(F)(F)F)s1)SC | 43.2 | 47.2 | 60.9 | 98.7 | 100 | 8.9 | 1.7 | 65.4 | 0.055 | 0.055
CCOCCOC(=O)/C(C#N)=C(\NCc1cnc(OCC(F)(F)F)s1)C(C)C | 51 | 95.2 | 53.3 | 100 | 100 | 34.6 | 0 | 71.9 | 0.074 | 0.0741
CCOCCOC(=O)/C(C#N)=C(\NCc1ccc(Cl)nn1)SC | 43.2 | 28.8 | 27.8 | 21.8 | 81 | 0 | 0 | 12.5 | 3.99 | 3.98
CCOCCOC(=O)/C(C#N)=C(\NCc1ccc(Cl)nn1)C(C)C | 27 | 48 | 31.4 | 91.6 | 100 | 10.9 | 4.5 | 59.5 | 4.3 | 4.27
CCOCCOC(=O)/C(C#N)=C(\NCc1ccc(OCC)nn1)SC | 56.8 | 0.8 | 24.2 | 32.9 | 64.6 | 0 | 0 | 0 | 12.29 | 9.12
CCOCCOC(=O)/C(C#N)=C(\NCc1ccc(OCC)nn1)C(C)C | 54 | 57.6 | 50.7 | 70.2 | 100 | 26.7 | 0 | 44.9 |  | 
CCOCCOC(=O)/C(C#N)=C(\NCc1ccc(N2CCOCC2)nn1)SC | 13.5 | 2.4 | 32.8 | 24 | 18.1 | 6.9 | 10.1 | 10.9 |  | 
CCOCCOC(=O)/C(C#N)=C(\NCc1ccc(N2CCOCC2)nn1)C(C)C | 5.4 | 13.6 | 15.2 | 19.1 | 85.4 | 22.8 | 2.6 | 49.8 |  | 
CCOCCOC(=O)/C(C#N)=C(\NCc1cnc(OC)nc1)SC | 58.1 | 2.2 | 45.1 | 15.5 | 28.8 | 26 | 42.8 | 42.4 | 3.79 | 3.8
CCOCCOC(=O)/C(C#N)=C(/CC)NCc1cnc(OC)nc1 | 34.6 | 2.2 | 26 | 20.7 | 63.7 | 36 | 29.4 | 51.5 |  | 
CCOCCOC(=O)/C(C#N)=C(\NCc1cnc(Br)s1)C(C)C | 18.9 | 48 | 30.8 | 100 | 100 | 3 | 1.7 | 82.2 | 0.107 | 0.107
CCOCCOC(=O)/C(C#N)=C(\NCc1cnc(OCC)s1)SC | 43.2 | 51.2 | 62.6 | 100 | 100 | 44.6 | 14.8 | 23.3 | 0.115 | 0.115
